In publication PMC12486158 (Analytical biochemistry, 2025):

Assays:
Assay type in all cases: biochemical
[1] = molecular target: T1, Homo sapiens SAMHD1 (Homo sapiens, UniProt Q9Y3Z3); assay: Tight-binding inhibition of SAMHD1; conditions: read-out: Ki (Morrison equation, tight-binding); 100 nM SAMHD1, 500 μM dTTP (5×KM), eq. 4 & 5
[2] = molecular target: T1, Homo sapiens SAMHD1; assay: Lineweaver-Burk plot and mechanism of inhibition of SAMHD1
In short: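 Same GTP/dATP pre-activation and coupled MESG/PNP/Ppx1/PPase system. Final: 100 nM SAMHD1, 10 μM GTP, 500 nM dATP, 5 mM MgCl2. Reactions started with inhibitor (up to 4 μM) premixed into dTTP stocks of 0.625–10 mM. A360 followed for 20 min. Initial rates shown as a double-reciprocal plot and globally fitted to a competitive-inhibition equation for Kis. Mean ± SD of three independent experiments.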

[3] = molecular target: T1, Homo sapiens SAMHD1; assay: Steady-state kinetics of activated SAMHD1 with dTTP; conditions: read-out: KM of dTTP; 100 nM SAMHD1 activated with GTP and dATP, dTTP 8.4-500 μM
In short: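 Recombinant SAMHD1 (HisTrap, then size-exclusion purified) pre-activated stepwise with GTP then dATP, diluted, and mixed with MESG/PNP/Ppx1/PPase coupling cocktail. Final: 100 nM enzyme, 10 μM GTP, 500 nM dATP, 500 μM MESG, […], 10 nM Ppx1 and PPase. Buffer: HEPES pH 8.0, NaCl, MgCl2, TCEP, glycerol. dTTP 8.4–500 μM. A360 over 20 min. Rates corrected for 3 Pi/dTTP. Michaelis-Menten fit. Three independent experiments.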

T1 sequence (Q9Y3Z3 114-626): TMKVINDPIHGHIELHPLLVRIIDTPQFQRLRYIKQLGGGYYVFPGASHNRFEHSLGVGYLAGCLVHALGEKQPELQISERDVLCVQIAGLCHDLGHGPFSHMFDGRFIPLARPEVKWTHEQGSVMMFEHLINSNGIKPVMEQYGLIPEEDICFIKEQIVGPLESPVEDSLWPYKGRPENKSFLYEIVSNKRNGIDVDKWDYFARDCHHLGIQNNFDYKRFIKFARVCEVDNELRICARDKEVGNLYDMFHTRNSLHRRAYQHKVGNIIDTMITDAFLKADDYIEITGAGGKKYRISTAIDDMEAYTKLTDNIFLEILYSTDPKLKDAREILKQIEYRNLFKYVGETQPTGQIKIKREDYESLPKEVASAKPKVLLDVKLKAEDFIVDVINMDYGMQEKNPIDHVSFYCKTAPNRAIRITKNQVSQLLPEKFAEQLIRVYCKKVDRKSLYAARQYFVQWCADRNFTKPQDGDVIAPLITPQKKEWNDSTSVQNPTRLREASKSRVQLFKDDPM

Row | SMILES | Ki [1] | Mode of inhibition ([2]; double-reciprocal Lineweaver-Burk plot, varied dTTP) | Kis (global inhibition constant, competitive fit) ([2]; varied dTTP and dGPNPP (up to 4 μM), global fit) | Km [3]
1 | Nc1ccn([C@H]2C[C@H](O)[C@@H](COP(=O)(O)NP(=O)(O)OP(=O)(O)O)O2)c(=O)n1 [dCPNPP, 2'-Deoxycytidine-5'-[(α,β)-imido]triphosphate] | 67 ± 8 nM |  |  | 
2 | Nc1nc2c(ncn2[C@H]2C[C@H](O)[C@@H](COP(=O)(O)NP(=O)(O)OP(=O)(O)O)O2)c(=O)[nH]1 [dGPNPP, 2'-Deoxyguanosine-5'-[(α,β)-imido]triphosphate] | 25 ± 7 nM | competitive inhibition | 53 ± 7.0 nM | 
3 | Cc1cn([C@H]2C[C@H](O)[C@@H](COP(=O)(O)OP(=O)(O)OP(=O)(O)O)O2)c(=O)[nH]c1=O [dTTP, 2’-Deoxythymidine-5’-triphosphate] |  |  |  | 102 ± 9.4 µM
